Data published in article PMC4493932 (MedChemComm, 2013).
Like-named read-outs stand apart in the source and are kept apart here. Marks after values point to notes of the source that are not given here. Blank lines part the entries; values can stand above or below the compound they belong to.

What was measured:
[1] = target: hP2Y2R (Homo sapiens, UniProt P41231); assay: PLC activation in 1321N1 cells stably expressing the hP2Y2R; format: cell-based; settings: for EC50: read-out: Potency, EC50, P2Y2, 1321N1 astrocytoma cells expressing recombinant hP2Y2, mean ± SEM, NE = no effect
Sequence of hP2Y2R (P41231 whole entry): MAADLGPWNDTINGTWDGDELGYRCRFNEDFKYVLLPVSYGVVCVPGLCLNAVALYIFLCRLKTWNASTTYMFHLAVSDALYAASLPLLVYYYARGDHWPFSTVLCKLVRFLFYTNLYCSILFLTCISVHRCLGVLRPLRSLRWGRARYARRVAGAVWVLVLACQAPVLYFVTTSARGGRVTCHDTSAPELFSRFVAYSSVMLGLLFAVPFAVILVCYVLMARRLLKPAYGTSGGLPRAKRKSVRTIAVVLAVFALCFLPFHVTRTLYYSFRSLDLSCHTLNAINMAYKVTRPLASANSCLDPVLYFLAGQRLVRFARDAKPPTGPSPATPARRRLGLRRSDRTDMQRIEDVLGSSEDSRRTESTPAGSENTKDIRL
How it was run: (§1)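 Agonist-induced phospholipase C activation in 1321N1 human astrocytoma cells stably expressing recombinant human P2Y6, P2Y2 or P2Y4 receptor. EC50 values are given as mean ± SEM. Efficacy is expressed as percent of the maximal activation by a full agonist at 10 μM. Subtype selectivity is taken as the ratio of EC50 values.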

[2] = target: hP2Y4R (Homo sapiens, UniProt P51582); assay: PLC activation in 1321N1 cells stably expressing the hP2Y4R; format: cell-based; settings: percent of maximal activation by full agonist at 10 μM
Sequence of hP2Y4R (P51582 whole entry): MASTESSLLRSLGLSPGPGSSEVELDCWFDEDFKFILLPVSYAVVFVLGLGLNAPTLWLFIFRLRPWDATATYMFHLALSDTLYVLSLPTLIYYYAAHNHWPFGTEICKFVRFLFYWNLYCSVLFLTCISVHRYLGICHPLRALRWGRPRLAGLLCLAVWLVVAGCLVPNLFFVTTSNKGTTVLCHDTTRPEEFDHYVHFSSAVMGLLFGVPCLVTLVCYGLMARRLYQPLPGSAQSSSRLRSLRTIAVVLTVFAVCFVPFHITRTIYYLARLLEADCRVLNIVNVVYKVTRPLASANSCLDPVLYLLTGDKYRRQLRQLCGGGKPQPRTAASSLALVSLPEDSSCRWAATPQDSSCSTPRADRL
How it was run: as §1

[3] = target: P2Y6R expressed on 1321N1 astrocytoma cells (Homo sapiens, UniProt Q15077); assay: Flow cytometry; format: cell-based; settings: for Inhibition of fluorescent binding of 16 to 1321N1-P2Y6R cells: 30 min pre-incubation, then 16 for 2 min, FCM
Sequence of P2Y6R expressed on 1321N1 astrocytoma cells (Q15077 whole entry): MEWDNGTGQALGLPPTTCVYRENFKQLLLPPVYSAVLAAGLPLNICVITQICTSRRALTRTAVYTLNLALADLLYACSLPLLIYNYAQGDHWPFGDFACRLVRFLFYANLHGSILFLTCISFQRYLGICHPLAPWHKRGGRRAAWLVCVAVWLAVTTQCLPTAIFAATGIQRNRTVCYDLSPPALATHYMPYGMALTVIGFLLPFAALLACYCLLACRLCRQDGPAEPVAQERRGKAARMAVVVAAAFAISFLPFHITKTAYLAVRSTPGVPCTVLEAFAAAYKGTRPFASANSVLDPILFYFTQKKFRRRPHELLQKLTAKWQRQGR
How it was run: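 1321N1 human astrocytoma cells stably expressing human P2Y6R were pre-incubated 30 min with known P2Y6R ligands. Cells were then exposed for 2 min to an Alexa Fluor 488-conjugated nucleotide agonist, and labeling was read by flow cytometry. Fluorescence was converted to MESF. Nonspecific binding was defined with 100 μM UDP, and autofluorescence came from receptor-expressing cells without probe.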

[4] = target: P2Y6R-expressing 1321N1 astrocytoma cells (Homo sapiens, UniProt Q15077); assay: Fluorescence/confocal microscopy of P2Y6R-expressing 1321N1 astrocytoma cells; format: cell-based; settings: for Inhibition of fluorescent labeling by 16 (micrographs): 500 nM, 30 min preincubation at 37 °C, 16 500 nM, 60 min
Sequence of P2Y6R-expressing 1321N1 astrocytoma cells (Q15077 whole entry): as above
How it was run: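 Stably P2Y6R-expressing 1321N1 astrocytoma cells were exposed to an Alexa Fluor 488-conjugated nucleotide agonist (500 nM, 60 min, 37 °C), with or without a known P2Y6R agonist or a diisothiocyanate antagonist. Green fluorescence was imaged on a fluorescence microscope (excitation 495 nm, emission 519 nm).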

[5] = target: human (h) P2Y6R (Homo sapiens, UniProt Q15077); assay: PLC activation in 1321N1 human astrocytoma cells stably expressing the hP2Y6R; format: cell-based
Sequence of human (h) P2Y6R (Q15077 whole entry): as above
How it was run: as §1

[6] = test system: P2Y6R; settings: cited from earlier work; for EC50: read-out: P2Y6R agonist EC50
[7] = target: T1, hP2Y14R (Homo sapiens, UniProt Q15391); format: cell-based; settings: concentrations up to 10 μM; C6 rat glioma cells
T1 sequence (Q15391 1-338): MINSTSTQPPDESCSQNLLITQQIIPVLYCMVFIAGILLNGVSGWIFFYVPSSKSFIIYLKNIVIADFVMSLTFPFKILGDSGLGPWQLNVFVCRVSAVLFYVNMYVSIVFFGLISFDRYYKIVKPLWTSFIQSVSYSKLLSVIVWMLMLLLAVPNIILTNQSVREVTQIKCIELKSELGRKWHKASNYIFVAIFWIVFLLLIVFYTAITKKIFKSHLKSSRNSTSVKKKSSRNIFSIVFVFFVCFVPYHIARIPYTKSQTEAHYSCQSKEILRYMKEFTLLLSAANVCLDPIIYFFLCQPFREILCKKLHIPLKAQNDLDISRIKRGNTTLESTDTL

[8] = test system: control 1321N1 astrocytoma cells; assay: FCM labeling of control 1321N1 astrocytoma cells; format: cell-based, human; settings: 60 min incubation
How it was run: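 Whole-cell flow cytometry labelling with the Alexa Fluor 488-tagged test compound, 400 nM. Autofluorescence came from cells without the probe. Nonspecific binding was taken in the presence of 100 μM UDP, and specific binding is total minus nonspecific. Fluorescence was converted to molecules of equivalent soluble fluorochrome (MESF). Histograms are from one of three independent experiments.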

[9] = target: hP2Y1R (Homo sapiens, UniProt P47900); assay: Labeling of 1321N1 cells expressing the hP2Y1R; format: cell-based; settings: data not shown
Sequence of hP2Y1R (P47900 whole entry): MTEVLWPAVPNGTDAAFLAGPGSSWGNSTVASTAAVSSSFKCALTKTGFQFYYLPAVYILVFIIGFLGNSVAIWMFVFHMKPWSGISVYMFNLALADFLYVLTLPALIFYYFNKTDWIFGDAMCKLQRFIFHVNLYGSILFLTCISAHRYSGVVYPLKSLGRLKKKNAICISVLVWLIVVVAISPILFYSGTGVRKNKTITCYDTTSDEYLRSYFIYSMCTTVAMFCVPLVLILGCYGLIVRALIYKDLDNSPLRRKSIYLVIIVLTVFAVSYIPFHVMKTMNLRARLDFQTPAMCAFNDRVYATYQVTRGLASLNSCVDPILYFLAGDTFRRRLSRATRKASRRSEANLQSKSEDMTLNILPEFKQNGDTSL

[10] = test system: 1321N1 astrocytoma cells not expressing a P2YR; assay: Fluorescence microscopy of 1321N1 astrocytoma cells not expressing a P2YR; format: cell-based, human; settings: incubated with 16
How it was run: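 Confocal microscopy of 1321N1 astrocytoma cells incubated with the fluorescent test compound at 2 μM (figure panels give 1 μM) for 60 min at 37 °C. Cell-associated fluorescence was compared with receptor-expressing cells and with cells without the probe.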

% activation, P2Y2 ([1]; percent of maximal activation by full agonist at 10 μM): <50% ^c
% activation, P2Y4 [2]: <50% ^c
Compound: C#CCCOP(=O)(O)OP(=O)(O)OP(=O)(O)OC[C@H]1O[C@@H](n2cc/c(=N/OCc3ccccc3)[nH]c2=O)[C@H](O)[C@@H]1O [Compound 22]

Compound: S=C=Nc1cccc(NC(=S)NCCCCNC(=S)Nc2cccc(N=C=S)c2)c1 [MRS2578]
Inhibition of fluorescent binding of 16 to 1321N1-P2Y6R cells ([3]; 1 μM): significant reduction of labeling
Inhibition of fluorescent labeling by 16 (micrographs) [4]: inhibit fluorescent labeling

Compound: CO/N=c1/ccn([C@@H]2O[C@H](COP(=O)(O)OP(=O)(O)OP(=O)(O)Oc3ccc4ccccc4c3)[C@@H](O)[C@H]2O)c(=O)[nH]1 [Compound 20]
% activation, P2Y4 [2]: <50% ^c

Inhibition of fluorescent binding of 16 to 1321N1-P2Y6R cells ([3]; 0.5 μM): significant reduction of labeling
Inhibition of fluorescent labeling by 16 (micrographs) [4]: inhibit fluorescent labeling
Compound: CO/N=c1/ccn([C@@H]2O[C@H](COP(=O)(O)OP(=O)(O)OP(=O)(O)OC[C@H]3O[C@@H](n4ccc(=O)[nH]c4=O)[C@H](O)[C@@H]3O)[C@@H](O)[C@H]2O)c(=O)[nH]1 [Compound 8, P^1-(Uridine 5′-)-P^4-(N^4-methoxycytidine 5′-) triphosphate]

Potency, EC50, P2Y6 ([5]; 1321N1 astrocytoma cells expressing recombinant hP2Y6, mean ± SEM): nearly inactive
EC50 [1]: > 10000 nM
% activation, P2Y4 [2]: <50% ^c
Compound: C#CCCCOP(=O)(O)OP(=O)(O)OP(=O)(O)OC[C@H]1O[C@@H](n2cc/c(=N/OCc3ccccc3)[nH]c2=O)[C@H](O)[C@@H]1O [Compound 23]

Compound: O=C(Cn1c(=O)ccn([C@@H]2O[C@H](COP(=O)(O)OP(=O)(O)O)[C@@H](O)[C@H]2O)c1=O)c1ccccc1 [Compound 2, 3-phenacyl-UDP]
EC50 [6]: 70 nM

Inhibition of fluorescent binding of 16 to 1321N1-P2Y6R cells ([3]; 10 μM): significant reduction of labeling
Compound: O=c1ccn([C@@H]2O[C@H](COP(=O)(O)OP(=O)(O)O)[C@@H](O)[C@H]2O)c(=O)[nH]1 [Compound 1, Uridine 5′-diphosphate]
EC50 ([6]; endogenous agonist): 300 nM

Selectivity toward the P2Y6R in comparison to the P2Y4R ([5]; ratio of EC50 values): > 260 fold
Compound: O=c1[nH]/c(=N\OCc2cccc(Br)c2)ccn1[C@@H]1O[C@H](COP(=O)(O)OP(=O)(O)O)[C@@H](O)[C@H]1O [Compound 10]

EC50 [1]: > 10000 nM
% activation, P2Y4 [2]: <50% ^c
Compound: O=c1[nH]/c(=N\OCc2ccc(I)cc2)ccn1[C@@H]1O[C@H](COP(=O)(O)OP(=O)(O)O)[C@@H](O)[C@H]1O [Compound 13]

Selectivity toward the P2Y6R in comparison to the P2Y2R ([5]; ratio of EC50 values): 280 fold
Selectivity toward the P2Y6R in comparison to the P2Y4R ([5]; ratio of EC50 values): > 1100 fold
EC50 ([5]; read-out: Potency, EC50, P2Y6, 1321N1 astrocytoma cells expressing recombinant hP2Y6, mean ± SEM): 9 ± 1.9 nM
P2Y6R potency gain over immediate precursor 15 ([5]; vs 15 lacking the fluorophore): 11 fold
EC50 [1]: 2500 ± 660 nM
% activation, P2Y4 [2]: <50% ^c
Activation of the hP2Y14R [7]: did not activate
Specific labeling of 1321N1 cells expressing the hP2Y1R [9]: no specific labeling
Compound: (N^4-(3-(AlexaFluor-NH-(CH2)6-triazole-(CH2)2-C≡C)-benzyloxy))-CDP [Compound 16]
Specific labeling of control 1321N1 cells [8]: no specific labeling
Cell-associated fluorescence, localization ([4]; 2 μM, 60 min incubation at 37 °C, confocal microscopy): receptor-dependent and mainly intracellular
Fluorescence of cells not expressing a P2YR [10]: no increase in fluorescence

Compound: O=c1[nH]/c(=N\OCc2ccccc2)ccn1[C@@H]1O[C@H](COP(=O)(O)OP(=O)(O)O)[C@@H](O)[C@H]1O [Compound 6, N^4-benzyloxy-CDP]
P2Y6R selectivity vs. P2Y2R [6]: 82 fold
P2Y6R selectivity vs. P2Y4R [6]: 44 fold

Blockade of cell labeling by 100 μM UDP ([3]; 100 nM to 1 μM): could not be blocked
Compound: N^4-(3-(Cy5-NH-(CH2)6-triazole-(CH2)2-C≡C)-benzyloxy)-CDP [Compound 17]
Dependence of 1321N1 cell labeling on P2Y6R expression ([3]; 100 nM to 1 μM): independent of the expression of the P2Y6R
